Assay results as given in ChEMBL document CHEMBL1133085, “Synthesis, antibacterial, and cytotoxic evaluation of certain 7-substituted norfloxacin derivatives” (2000).
Values after ≈ are worked out from the molar mass of the structure shown.

Legend:
Assay type in all cases: functional
[1] = test system: UO-31; assay: In vitro inhibitory activity for human renal cancer cell line UO-31 was determined.
Procedure, shortened: (§1)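 NCI in vitro human tumour cell line panel screen. Growth inhibition is expressed as log GI₅₀ (M), the concentration reducing cell growth to 50% of controls. The mean is the average log GI₅₀ across all cell lines tested.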

[2] = test system: CAKI-1; assay: In vitro inhibitory activity for human renal cancer cell line […] was determined.; procedure, shortened: as §1
[3] = Mean value (average log GI50) over all cell lines tested; procedure, shortened: as §1
[4] = test system: Klebsiella pneumoniae; assay: In vitro antimicrobial activity against Klebsiella pneumoniae was determined
Procedure, shortened: (§2)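 Broth microdilution MIC in nutrient broth with 1-5 × 10⁵ CFU/mL inoculum. Compounds were dissolved in 100% DMSO and serially diluted in DMSO, starting at 300 µM final with at most 1% DMSO. Plates were incubated at 37 °C for 20-72 h. MIC was read by visual turbidity or microscopy. Vehicle and reference controls were included, and tests were run in duplicate.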

[5] = In vitro antimicrobial activity against Mycobacterium ranae was determined
Procedure, shortened: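 MIC determined in brain heart infusion broth containing 1-5 × 10⁵ CFU/mL. Compounds in DMSO were serially diluted, starting at 300 µM final with 1% DMSO maximum. Incubation was at 37 °C for 20-72 h, with visual turbidity or microscope read-out. Vehicle and reference controls were included, and assays were run in duplicate.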

[6] = test system: Escherichia coli; assay: In vitro antimicrobial activity against Escherichia coli was determined; procedure, shortened: as §2
[7] = test system: Proteus vulgaris; assay: In vitro antimicrobial activity against Proteus vulgaris was determined
Procedure, shortened: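 MIC determined in Mueller-Hinton broth inoculated at 1-5 × 10⁵ CFU/mL. DMSO serial dilutions of compounds were used, with a top final concentration of 300 µM and DMSO at most 1%. Incubation was at 37 °C for 20-72 h. Growth was judged by turbidity or microscopy. Vehicle and reference controls were included, with duplicate assays.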

[8] = test system: Enterococcus faecalis; assay: In vitro antimicrobial activity against Enterococcus faecalis (vancomycin-resistant) was determined
Procedure, shortened: (§3)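 Broth dilution in tryptic soy broth with 7% calf serum against clinical isolates (vancomycin-resistant E. faecalis; erythromycin/ampicillin-resistant S. pneumoniae) at 1-5 × 10⁵ CFU/mL. DMSO serial dilutions were added 1:100, giving a top concentration of 300 µM and at most 1% DMSO. Incubated 20-72 h at 37 °C. MIC (µM) read by visual turbidity or microscopy. Vehicle and reference controls; duplicate.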

[9] = test system: RXF 393; assay: In vitro inhibitory activity for human renal cancer cell line RXF-393 was determined.; procedure, shortened: as §1
[10] = In vitro antimicrobial activity against […] (erythromycin and ampicillin-resistant) was determined; details: Streptococcus pneumoniae; procedure, shortened: as §3
[11] = test system: Pseudomonas aeruginosa; assay: In vitro antimicrobial activity against Pseudomonas aeruginosa was determined; procedure, shortened: as §2
[12] = test system: Staphylococcus aureus; assay: In vitro antimicrobial activity against Staphylococcus aureus (methicillin-resistant) was determined
Procedure, shortened: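 MRSA in Mueller-Hinton broth at 1-5 × 10⁵ CFU/mL. Compound serial dilutions in 100% DMSO were added 1:100, giving a maximal test concentration of 300 µM and at most 1% DMSO. Plates were held 20-72 h at 37 °C. MIC (µM) was taken from visual turbidity or microscopic growth. Vehicle and reference-agent controls; run in duplicate.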

Compound	GI50 [1] [µM]	GI50 [2] [µM]	Mean [3]	MIC [4] [µM]	MIC [5] [µM]	MIC [6] [µM]	MIC [7] [µM]	MIC [8] [µM]	GI50 [9] [µM]	MIC [10] [µM]	MIC [11] [µM]	MIC [12] [µM]
C=C1CC(CN2CCN(c3cc4c(cc3F)c(=O)c(C(=O)O)cn4CC)CC2)(c2ccc(OC)cc2)OC1=O (configuration not stated)	2.75	5.13	-5.19	–	–	–	–	–	–	–	–	–
CCn1cc(C(=O)O)c(=O)c2cc(F)c(N3CCN(C/C(=N\O)c4ccc(Cl)cc4)CC3)cc21	0.0288	0.398	-5.03	0.21 (≈ 0.102 µg/mL)	> 200	6.16 (≈ 3 µg/mL)	6.16 (≈ 3 µg/mL)	> 200	0.724	> 200	> 200	> 200
CCn1cc(C(=O)O)c(=O)c2cc(F)c(N3CCN(C/C(C)=N/O)CC3)cc21	39.8	> 100	>-4	0.13 (≈ 0.0508 µg/mL)	32 (≈ 12.5 µg/mL)	0.51 (≈ 0.199 µg/mL)	2 (≈ 0.781 µg/mL)	30 (≈ 11.7 µg/mL)	> 100	30 (≈ 11.7 µg/mL)	16 (≈ 6.25 µg/mL)	0.51 (≈ 0.199 µg/mL)
CCn1cc(C(=O)O)c(=O)c2cc(F)c(N3CCN(C/C(=N/O)c4ccccc4)CC3)cc21	0.309	32.4	-4.53	0.22 (≈ 0.0995 µg/mL)	55.3 (≈ 25 µg/mL)	0.86 (≈ 0.389 µg/mL)	3.45 (≈ 1.56 µg/mL)	> 200	36.3	> 200	13.8 (≈ 6.24 µg/mL)	0.44 (≈ 0.199 µg/mL)
CCn1cc(C(=O)O)c(=O)c2cc(F)c(N3CCN(CC(=O)c4ccc(OC)cc4)CC3)cc21	–	–	–	0.053 (≈ 0.0248 µg/mL)	> 200	0.83 (≈ 0.388 µg/mL)	0.83 (≈ 0.388 µg/mL)	> 200	–	> 200	13.4 (≈ 6.26 µg/mL)	6.7 (≈ 3.13 µg/mL)
C=C1CC(CN2CCN(c3cc4c(cc3F)c(=O)c(C(=O)O)cn4CC)CC2)(c2ccccc2)OC1=O (configuration not stated)	1.58	1.86	-5.47	12.4 (≈ 6.27 µg/mL)	> 200	98.9 (≈ 50 µg/mL)	> 200	–	–	–	> 200	1.54 (≈ 0.779 µg/mL)
CCn1cc(C(=O)O)c(=O)c2cc(F)c(N3CCN(C/C(=N/O)c4ccc(F)cc4)CC3)cc21	0.132	1.91	-4.67	0.21 (≈ 0.0988 µg/mL)	> 200	6.38 (≈ 3 µg/mL)	6.38 (≈ 3 µg/mL)	> 200	0.17	> 200	> 200	2.13 (≈ 1 µg/mL)
CCn1cc(C(=O)O)c(=O)c2cc(F)c(N3CCNCC3)cc21 [NORFLOXACIN]	–	–	–	0.041 (≈ 0.0131 µg/mL)	9.8 (≈ 3.13 µg/mL)	0.63 (≈ 0.201 µg/mL)	0.16 (≈ 0.0511 µg/mL)	9.8 (≈ 3.13 µg/mL)	–	19.6 (≈ 6.26 µg/mL)	1.22 (≈ 0.39 µg/mL)	4.89 (≈ 1.56 µg/mL)
CCn1cc(C(=O)O)c(=O)c2cc(F)c(N3CCN(C/C(=N\O)c4ccc(OC)cc4)CC3)cc21	0.55	6.92	-4.5	0.027 (≈ 0.013 µg/mL)	104 (≈ 50.2 µg/mL)	1.62 (≈ 0.782 µg/mL)	3.23 (≈ 1.56 µg/mL)	3.23 (≈ 1.56 µg/mL)	–	13 (≈ 6.27 µg/mL)	25.9 (≈ 12.5 µg/mL)	0.41 (≈ 0.198 µg/mL)
